Assay results as given in ChEMBL document CHEMBL1123704, “Synthesis of D-oxa tricyclic partial ergolines as dopamine agonists” (1987).

What was measured:
Format in all cases: functional
[1] = test system: Rattus norvegicus; assay: Ability to lower the serum prolactin levels in comparison with that of pergolide expressed as percent inhibition change at ip dose of 0.005 mg/kg; settings: route intraperitoneal
In short: (§1)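 Reserpinized male rats, test compound ip. Serum prolactin (ng/mL) was measured in control and treated groups, and the treated value was expressed as percent change from control. Means ± standard error for 10 rats, with significance versus control prolactin given as p.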

[2] = test system: Rattus norvegicus; assay: Ability to lower the serum prolactin levels in comparison with that of pergolide was determined for the control rats at ip dose of 0.05 mg/kg; settings: route intraperitoneal; in short: as §1
[3] = test system: Rattus norvegicus; assay: Ability to lower the serum prolactin levels in comparison with that of pergolide expressed as percent inhibition change at ip dose of 0.01 mg/kg; settings: route intraperitoneal; in short: as §1
[4] = test system: Rattus norvegicus; assay: Ability to lower the serum prolactin levels in comparison with that of pergolide was determined for the drug-treated rats at ip dose of 0.05 mg/kg; settings: route intraperitoneal; in short: as §1
[5] = test system: Rattus norvegicus; assay: Ability to lower the serum prolactin levels in comparison with that of pergolide was determined for the control rats at ip dose of 0.01 mg/kg; settings: route intraperitoneal; in short: as §1
[6] = test system: Rattus norvegicus; assay: Ability to lower the serum prolactin levels in comparison with that of pergolide was determined for the control rats at ip dose of 0.005 mg/kg; settings: route intraperitoneal; in short: as §1
[7] = test system: Rattus norvegicus; assay: Ability to induce contralateral rotational behavior in unilateral 6-hydroxydopamine nigrostriatal-lesioned rats and percent of rats turning was determined at intraperitoneal dosage of 1.0 mg/kg
In short: (§2)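 Rats given unilateral 6-hydroxydopamine nigrostriatal lesions, then test compound ip. Contralateral rotation was scored as percent of rats turning and as turns in the first 15 min after turning began. Groups of 6–10 rats.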

[8] = test system: Rattus norvegicus; assay: Ability to lower the serum prolactin levels in comparison with that of pergolide was determined for the drug-treated rats at ip dose of 0.005 mg/kg; settings: route intraperitoneal; in short: as §1
[9] = test system: Rattus norvegicus; assay: Ability to lower the serum prolactin levels in comparison with that of pergolide expressed as percent inhibition change at ip dose of 0.05 mg/kg; settings: route intraperitoneal; in short: as §1
[10] = test system: Rattus norvegicus; assay: Ability to induce contralateral rotational behavior in unilateral 6-hydroxydopamine nigrostriatal-lesioned rats and no. of turns was determined after 15 minutes of start at intraperitoneal dosage of 1.0 mg/kg; in short: as §2
[11] = test system: Rattus norvegicus; assay: Ability to lower the serum prolactin levels in comparison with that of pergolide was determined for the drug-treated rats at ip dose of 0.01 mg/kg; settings: route intraperitoneal; in short: as §1
[12] = test system: Rattus norvegicus; assay: Ability to lower the serum prolactin levels in comparison with that of pergolide expressed as percent inhibition change at ip dose of 0.5 mg/kg; settings: route intraperitoneal; in short: as §1
[13] = test system: Rattus norvegicus; assay: Ability to induce contralateral rotational behavior in unilateral 6-hydroxydopamine nigrostriatal-lesioned rats and percent of rats turning was determined at intraperitoneal dosage of 0.1 mg/kg; in short: as §2
[14] = test system: Rattus norvegicus; assay: Ability to lower the serum prolactin levels in comparison with that of pergolide was determined for the drug-treated rats at ip dose of 0.5 mg/kg; settings: route intraperitoneal; in short: as §1
[15] = test system: Rattus norvegicus; assay: Ability to lower the serum prolactin levels in comparison with that of pergolide was determined for the drug-treated rats at ip dose of 5.0 mg/kg; settings: route intraperitoneal; in short: as §1
[16] = test system: Rattus norvegicus; assay: Ability to induce contralateral rotational behavior in unilateral 6-hydroxydopamine nigrostriatal-lesioned rats and no. of turns was determined after 15 minutes of start at intraperitoneal dosage of 0.1 mg/kg; in short: as §2
[17] = test system: Rattus norvegicus; assay: Ability to lower the serum prolactin levels in comparison with that of pergolide expressed as percent inhibition change at ip dose of 5.0 mg/kg; settings: route intraperitoneal; in short: as §1
[18] = test system: Rattus norvegicus; assay: Ability to lower the serum prolactin levels in comparison with that of pergolide was determined for the control rats at ip dose of 0.1 mg/kg; settings: route intraperitoneal; in short: as §1
[19] = test system: Rattus norvegicus; assay: Ability to lower the serum prolactin levels in comparison with that of pergolide was determined for the drug-treated rats at ip dose of 0.1 mg/kg; settings: route intraperitoneal; in short: as §1
[20] = test system: Rattus norvegicus; assay: Ability to lower the serum prolactin levels in comparison with that of pergolide expressed as percent inhibition change at ip dose of 0.1 mg/kg; settings: route intraperitoneal; in short: as §1
[21] = test system: Rattus norvegicus; assay: Ability to lower the serum prolactin levels in comparison with that of pergolide was determined for the control rats at ip dose of 0.5 mg/kg; settings: route intraperitoneal; in short: as §1

Row | SMILES | Change [1] [%] | Prolactin control [2] [ng/mL] | Change [3] [%] | Prolactin treatment [4] [ng/mL] | Prolactin control [5] [ng/mL] | Prolactin control [6] [ng/mL] | Rats turning [7] [%] | Prolactin treatment [8] [ng/mL] | Change [9] [%] | Turns [10] | Prolactin treatment [11] [ng/mL] | Change [12] [%] | Of rats turning [13] [%] | Prolactin treatment [14] [ng/mL] | Of rats turning [7] [%] | Turns [16] | also measured
1 | CCCN1CCO[C@@H]2Cc3nc(N)ncc3C[C@H]21 | 1 | 45.4 | -31 | 13.8 | 52 | 40.6 | 80 | 41.2 | -70 | 33 | 33.7 |  |  |  |  |  | 
2 | CCCN1CCC[C@@H]2Cc3n[nH]cc3C[C@H]21 [QUINPIROLE] |  |  |  | 12.3 |  |  |  |  | -61 |  |  | -76 | 75 | 7.7 | 100 |  | Prolactin treatment [15]: 2.7 ng/mL; Turns/1st [16]: 67; Change [17]: -91%; Turns/1st [10]: 85
3 | CCCN1CCO[C@@H]2Cc3nc(N)sc3C[C@H]21 |  | 41.5 | -20 | 20.2 | 40.6 |  | 80 |  | -51 | 95 | 48.9 |  |  |  |  |  | 
4 | CCCN1C[C@H](CSC)C[C@@H]2c3cccc4[nH]cc(c34)C[C@H]21 [PERGOLIDE] | -91 | 30.4 |  | 1.6 |  | 37.7 |  | 3.5 | -95 | 93 |  |  | 83 |  | 100 | 81 | 
5 | CCCN1CCO[C@@H]2Cc3n[nH]cc3C[C@H]21 |  | 45.5 | 7 | 27 | 58 |  | 100 |  | -41 | 52 | 62 | -92 |  | 3.6 |  | 35 | Prolactin control [18]: 46.8 ng/mL; Rats turning [13]: 60%; Prolactin treatment [19]: 30.2 ng/mL; Change [20]: -35%; Prolactin control [21]: 46.8 ng/mL
